Source: ChEMBL document CHEMBL2390935, “Synthesis and pharmacological properties of a new hydrophilic and orally bioavailable 5-HT4 antagonist” (Eur J Med Chem, 2013)

Assays:
Rattus norvegicus [1] = assay: Oral bioavailability in Sprague-Dawley rat assessed as 2-[4-[[4-(3,4-dihydro-2H-[1,3]oxazino[3,2-a]indole-10-carbonyloxymethyl)-1-piperidinyl]methyl]phenyl]-2-methylpropanoic acid level at 10 mg/kg by LC-MS/MS analysis; assay type: ADME, organism-based; conditions: in vivo
Procedure, shortened: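 Rats given 10 mg/kg orally and, for the free acid, 1 mg/kg i.v. Free-acid plasma levels measured by LC-MS at timed points. AUC by linear trapezoidal rule, extrapolated to infinity. F = (AUC p.o./dose p.o.)/(AUC i.v./dose i.v.), reported as %.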

[2] = Oral bioavailability in Sprague-Dawley rat at 10 mg/kg by LC-MS/MS analysis; assay type: ADME, organism-based; conditions: in vivo
Procedure, shortened: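 Male Sprague-Dawley rats dosed 10 mg/kg p.o. and 1 mg/kg i.v. Plasma free acid measured by LC-MS/MS at timed samples up to 24 h. Non-compartmental AUC (trapezoidal, extrapolated to infinity). F = (AUC p.o./dose p.o.)/(AUC i.v./dose i.v.), expressed in %.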

Rattus norvegicus [3] = assay: Elimination half life in Sprague-Dawley rat assessed as 2-[4-[[4-(3,4-dihydro-2H-[1,3]oxazino[3,2-a]indole-10-carbonyloxymethyl)-1-piperidinyl]methyl]phenyl]-2-methylpropanoic acid level at 10 mg/kg, po by LC-MS/MS analysis; assay type: ADME, organism-based; design: dose 10 mg/kg, route oral; conditions: in vivo
Procedure, shortened: (§1)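 Male Sprague-Dawley rats, 10 mg/kg p.o. in 10% ethanol/water or 2% β-cyclodextrin (1.0 mg/ml), n = 2–3. Tail-vein and terminal cardiac blood taken under isoflurane at 5 min–24 h. Plasma acidified and acetonitrile-precipitated, then the free acid measured by LC-MS MRM (LOQ 0.5 ng/ml). Non-compartmental analysis per animal, averaged. T1/2 from the terminal log-linear regression; Cmax and Tmax read directly.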

[4] = Elimination half life in Sprague-Dawley rat at 10 mg/kg, po by LC-MS/MS analysis; assay type: ADME, organism-based; design: dose 10 mg/kg, route oral; conditions: in vivo, read-out: beta t1/2
Procedure, shortened: (§2)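 Male Sprague-Dawley rats (n = 3 per compound, n = 2 for the medoxomil prodrug) given 10 mg/kg p.o., in 10% ethanol in water or in 2% β-cyclodextrin (1.0 mg/ml). Tail-vein and terminal blood taken to 24 h. Plasma acidified and acetonitrile-precipitated. Free acid quantified by UPLC-ESI MRM MS. Non-compartmental analysis for each animal, then averaged; AUC by linear trapezoidal rule extrapolated to infinity; Cmax and Tmax read directly; T1/2 from terminal slope.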

Rattus norvegicus [5] = assay: Tmax in Sprague-Dawley rat assessed as 2-[4-[[4-(3,4-dihydro-2H-[1,3]oxazino[3,2-a]indole-10-carbonyloxymethyl)-1-piperidinyl]methyl]phenyl]-2-methylpropanoic acid level at 10 mg/kg, po by LC-MS/MS analysis; assay type: ADME, organism-based; design: dose 10 mg/kg, route oral; conditions: in vivo; procedure, shortened: as §1
[6] = Tmax in Sprague-Dawley rat at 10 mg/kg, po by LC-MS/MS analysis; assay type: ADME, organism-based; design: dose 10 mg/kg, route oral; conditions: in vivo; procedure, shortened: as §2
Rattus norvegicus [7] = assay: Cmax in Sprague-Dawley rat assessed as 2-[4-[[4-(3,4-dihydro-2H-[1,3]oxazino[3,2-a]indole-10-carbonyloxymethyl)-1-piperidinyl]methyl]phenyl]-2-methylpropanoic acid level at 10 mg/kg, po by LC-MS/MS analysis; assay type: ADME, organism-based; design: dose 10 mg/kg, route oral; conditions: in vivo; procedure, shortened: as §1
[8] = Cmax in Sprague-Dawley rat at 10 mg/kg, po by LC-MS/MS analysis; assay type: ADME, organism-based; design: dose 10 mg/kg, route oral; conditions: in vivo; procedure, shortened: as §2
Rattus norvegicus [9] = assay: AUC in Sprague-Dawley rat assessed as 2-[4-[[4-(3,4-dihydro-2H-[1,3]oxazino[3,2-a]indole-10-carbonyloxymethyl)-1-piperidinyl]methyl]phenyl]-2-methylpropanoic acid level at 10 mg/kg, po by LC-MS/MS analysis; assay type: ADME, organism-based, Plasma; design: dose 10 mg/kg, route oral; conditions: in vivo; procedure, shortened: as §1
Rattus norvegicus [10] = assay: AUC in Sprague-Dawley rat at 10 mg/kg, po by LC-MS/MS analysis; assay type: ADME, organism-based, Plasma; design: dose 10 mg/kg, route oral; conditions: in vivo; procedure, shortened: as §2
[11] = 1-octanol-PBS partition coefficient, log D of the compound at pH 7.4 by shake-flask method; assay type: physicochemical
[12] = Metabolic stability in human liver microsomes assessed as compound remaining at 2 uM after 60 mins by LC-MS analysis; assay type: ADME, Microsome; conditions: read-out: Stability
Procedure, shortened: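 Pooled human liver microsomes (30 donors) at 0.5 mg protein/ml, 2 µM substrate, 1% DMSO, 1 mM NADPH plus 1 mM UDPGA, 37 °C. Cofactor-free parallel incubations run. Samples taken at 0, 10, 30 and 60 min and quenched with ice-cold acetonitrile. Disappearance judged by LC-MS peak area against the 0 min sample without cofactors.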

[13] = target: Voltage-gated inwardly rectifying potassium channel KCNH2 (Homo sapiens, UniProt Q12809); assay: Inhibition of human ERG expressed in HEK293 cells by whole-cell patch-clamp technique; assay type: cell-based
Chain of Voltage-gated inwardly rectifying potassium channel KCNH2 (Q12809 whole entry, the tested form may be a part): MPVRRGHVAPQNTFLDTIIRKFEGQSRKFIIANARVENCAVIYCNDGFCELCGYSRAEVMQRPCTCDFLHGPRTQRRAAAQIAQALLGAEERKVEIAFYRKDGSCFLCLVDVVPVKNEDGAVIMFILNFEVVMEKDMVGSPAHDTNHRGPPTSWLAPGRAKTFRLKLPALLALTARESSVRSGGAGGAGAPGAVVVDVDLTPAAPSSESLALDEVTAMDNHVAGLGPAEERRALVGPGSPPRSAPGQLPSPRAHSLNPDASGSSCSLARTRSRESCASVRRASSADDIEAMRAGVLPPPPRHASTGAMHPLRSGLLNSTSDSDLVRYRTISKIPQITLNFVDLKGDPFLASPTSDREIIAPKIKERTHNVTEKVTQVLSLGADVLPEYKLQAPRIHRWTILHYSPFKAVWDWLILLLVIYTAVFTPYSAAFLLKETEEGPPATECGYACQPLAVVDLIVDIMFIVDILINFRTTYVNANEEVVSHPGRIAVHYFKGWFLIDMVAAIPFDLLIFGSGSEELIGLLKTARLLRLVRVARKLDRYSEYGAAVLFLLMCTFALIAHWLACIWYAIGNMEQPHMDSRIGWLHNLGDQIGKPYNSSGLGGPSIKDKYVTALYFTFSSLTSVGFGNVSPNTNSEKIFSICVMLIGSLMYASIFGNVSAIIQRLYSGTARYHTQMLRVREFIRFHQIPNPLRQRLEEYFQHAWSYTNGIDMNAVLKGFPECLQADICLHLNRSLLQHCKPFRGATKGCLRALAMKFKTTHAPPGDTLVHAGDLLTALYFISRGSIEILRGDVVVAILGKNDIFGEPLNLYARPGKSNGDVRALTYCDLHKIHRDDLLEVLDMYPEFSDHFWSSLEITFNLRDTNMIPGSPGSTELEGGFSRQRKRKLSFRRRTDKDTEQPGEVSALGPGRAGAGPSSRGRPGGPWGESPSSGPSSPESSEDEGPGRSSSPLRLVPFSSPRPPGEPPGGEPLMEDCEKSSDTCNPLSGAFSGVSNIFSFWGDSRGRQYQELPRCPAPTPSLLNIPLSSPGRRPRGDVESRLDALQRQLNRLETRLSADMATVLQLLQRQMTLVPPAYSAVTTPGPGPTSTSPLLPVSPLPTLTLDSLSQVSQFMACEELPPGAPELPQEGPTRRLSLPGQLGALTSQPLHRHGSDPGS
Procedure, shortened: (§3)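 Whole-cell patch clamp on isolated hERG-expressing cells superfused with HB-PSS, one cell per coverslip, holding potential -80 mV. Peak tail current averaged over 5–10 pulses. Baseline taken before exposure; ascending concentrations applied to steady state without washout, at least 3 cells per concentration. Residual current corrected for time-matched vehicle rundown. IC50 from a Hill-type fit. Terfenadine 50 nM served as positive control.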

hERG (KCNH2) = hERG (KCNH2) (Homo sapiens, UniProt Q12809); assay: Inhibition of human ERG expressed in HEK293 cells at 100 uM by whole-cell patch-clamp technique relative to control; assay type: cell-based; conditions: HEK293 cells expressing human ERG; procedure, shortened: as §3
Chain of hERG (KCNH2) (Q12809 whole entry): as the sequence (Q12809 whole entry, the tested form may be a part) above

[14] = target: T1, 5-hydroxytryptamine receptor 4 (Homo sapiens, UniProt Q13639); assay: Displacement of [3H]GR113808 from human 5-HT4B receptor expressed in HEK293 cells after 1 hr by liquid scintillation counting analysis; assay type: cell-based
T1 sequence (Q13639 whole entry): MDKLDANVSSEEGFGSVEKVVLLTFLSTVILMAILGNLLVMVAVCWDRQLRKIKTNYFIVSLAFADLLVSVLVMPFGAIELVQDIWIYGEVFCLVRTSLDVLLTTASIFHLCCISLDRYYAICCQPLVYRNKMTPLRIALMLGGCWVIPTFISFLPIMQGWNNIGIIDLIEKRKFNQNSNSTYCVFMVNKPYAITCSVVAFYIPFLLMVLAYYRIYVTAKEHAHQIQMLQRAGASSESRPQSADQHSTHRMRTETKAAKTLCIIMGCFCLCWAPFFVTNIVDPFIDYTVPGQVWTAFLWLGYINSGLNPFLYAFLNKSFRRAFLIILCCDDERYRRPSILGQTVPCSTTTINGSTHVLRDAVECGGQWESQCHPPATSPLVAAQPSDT
Procedure, shortened: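 Competitive binding with 0.3 nM [3H]GR113808 on membranes from HEK293 cells stably expressing human 5-HT4(b).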

[15] = target: T1, 5-hydroxytryptamine receptor 4; assay: Antagonist activity at human 5-HT4B receptor expressed in HEK293 cells assessed as inhibition of 5-HT-stimulated adenylyl cyclase activity after 20 mins; assay type: functional, cell-based
Procedure, shortened: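 Membranes from HEK293 cells stably expressing human 5-HT4(b). Adenylyl cyclase activity stimulated by 1 µM 5-HT. Inhibition measured across a concentration range of test compound.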

SMILES | F (Rattus norvegicus [1]) | bioavailability [2] | beta t1/2 (Rattus norvegicus [3]) | half-life [4] | Tmax (Rattus norvegicus [5]) | Tmax [6] | Cmax (Rattus norvegicus [7]) | Cmax [8] | AUC (Rattus norvegicus [9]) | AUC (Rattus norvegicus [10]) | logD [11] | remaining at 1 h, 2 µM [12] | IC50 [13] | inhibition at 100 µM (hERG (KCNH2)) | Ki [14] | pKb [15]
CC(C)(C)c1ccc(CN2CCC(COC(=O)c3c4n(c5ccccc35)CCCO4)CC2)cc1 | 1% | 6% | 19.83 h | 26.8 h | 1.33 h | 5.67 h | 13 ng/mL | 33 ng/mL | 127 ng·h/mL | 533 ng·h/mL | 2.4 |  |  |  |  | 
CC(C)(C(=O)O)c1ccc(CN2CCC(COC(=O)c3c4n(c5ccccc35)CCCO4)CC2)cc1 |  | 3% |  | 6.07 h |  | 0.2 h |  | 130 ng/mL |  | 285 ng·h/mL | -1.2 | < 0.1% | 69000 nM | 55.8% | 0.126 nM | 8.6
CCCCN1CCC(CNC(=O)c2c3n(c4ccccc24)CCCO3)CC1 [PIBOSEROD] |  |  |  |  |  |  |  |  |  |  |  |  |  |  | 0.1 nM | 9.1
Cc1oc(=O)oc1COC(=O)C(C)(C)c1ccc(CN2CCC(COC(=O)c3c4n(c5ccccc35)CCCO4)CC2)cc1 | 16% |  | 1.2 h |  | 0.5 h |  | 817 ng/mL |  | 1206 ng·h/mL |  | 2.2 |  |  |  |  | 
Cn1cc(C(=O)OCC2CCN(CCNS(C)(=O)=O)CC2)c2ccccc21 |  |  |  |  |  |  |  |  |  |  |  |  |  |  | 0.0398 nM | 8.7
